Source: PMC3866226 (Molecular pharmaceutics, 2013)
Where “and” joins values, the source holds several entries; their conditions need not be identical. Identical values can stand only once. Entries after “also recorded” stand apart in the source; their conditions may differ. Bridge positions count the residues as written; N and C are the ends. Square brackets hold non-standard residues; d marks the D form. Peptide text beside a SMILES is read from it.

How the values were obtained:
B16/F1 melanoma cells [1] = assay: Cellular internalization; type: cell-based, murine; conditions: after 20 min of incubation at 25 °C, acid wash pH 4.5, n=3
Method in brief: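 Cells at 2.5×10^5/well were grown overnight at 37 °C and washed with binding medium (MEM, 25 mM HEPES pH 7.4, 0.2% BSA, 0.3 mM 1,10-phenanthroline). They were incubated at 25 °C with ~200,000 cpm HPLC-purified radiopeptide for 20–120 min (n=3). Membrane-bound activity was stripped with 40 mM sodium acetate pH 4.5/0.9% NaCl/0.2% BSA. Cells were lysed in 1 N NaOH for 5 min; both fractions were gamma-counted.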

B16/F1 melanoma cells [2] = assay: Cellular efflux; type: cell-based, murine; conditions: loaded 2 h at 25 °C, then 2 h of incubation in the culture medium
Method in brief: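 B16/F1 cells were seeded at 2.5×10^5/well and grown overnight at 37 °C. They were loaded with radiopeptide for 2 h at 25 °C and rinsed twice with ice-cold PBS. Release into culture medium was then monitored. At 20, 40, 60, 90 and 120 min, surface-bound and intracellular radioactivity were collected separately and gamma-counted.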

[3] = Biodistribution in B16/F1 melanoma-bearing C57 mice; type: in vivo, mouse; conditions: female, C57, mouse, iv, 0.037 MBq, total radioactivity
Method in brief: (§1)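 Female C57 mice bore subcutaneous right-flank tumours from 1×10^6 B16/F1 cells (~0.2 g at 10 days). Radiopeptide, 0.037 MBq in pH 7.4 saline, went in via tail vein. Groups of 4 were killed at 0.5, 2, 4 and 24 h; tumours and organs were weighed and gamma-counted. Blood was taken as 6.5% body weight. Blockade: co-injected 10 µg (6.1 nmol) unlabeled NDP-MSH, 2 h. Results as %ID/g or %ID, mean ± SD, n=4.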

[4] = test system: B16/F1 melanoma-bearing C57 mice; assay: as above; type: in vivo, mouse
Method in brief: as §1

[5] = test system: B16/F1 melanoma-bearing C57 mice; assay: Effect of L-lysine co-injection on renal and tumor uptake; type: in vivo, mouse; conditions: 2 h post-injection, 15 mg L-lysine
Method in brief: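 Groups of 4 tumour-bearing C57 mice received 0.037 MBq radiopeptide mixed with 15 mg L-lysine via injection. Mice were killed at 2 h, and tumours and organs were weighed and gamma-counted. Uptake with versus without L-lysine was compared by unpaired Student's t-test, significance p<0.05.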

[6] = test system: B16/F1 melanoma-bearing C57 mice; assay: Urinary metabolites by radio-HPLC; type: in vivo, mouse; conditions: urine at 2 h post-injection of ~3.7 MBq via tail vein
[7] = test system: B16/F1 melanoma-bearing C57 mice; assay: Melanoma imaging by small animal SPECT/CT; type: in vivo, mouse; conditions: 2 h post-injection of 7.4 MBq via tail vein

CC(C)[C@H](NC(=O)[C@@H]1CCCN1C(=O)[C@H](CCCNC(=N)N)NC(=O)[C@H](CS)NC(=O)[C@H](Cc1c[nH]c2ccccc12)NC(=O)[C@H](CCCNC(=N)N)NC(=O)[C@@H](Cc1ccccc1)NC(=O)[C@H](Cc1c[nH]cn1)NC(=O)[C@H](CCC(=O)O)NC(=O)[C@H](CS)NC(=O)[C@H](CS)NC(=O)[C@H](CCCCN)NC(=O)[C@@H]1CC(=O)N[C@@H](CCCNC(=N)N)C(=O)N[C@@H]([C@@H](C)O)C(=O)N[C@@H](CC(=O)O)C(=O)N[C@H](Cc2ccc(O)cc2)C(=O)N1)C(N)=O [^99mTc-RTD-Lys-(Arg^11)CCMSH, metal not drawn] (RTD[dY]DKCCEH[dF]RWCRPV-NH2; lactam N-5)
Activity internalized in the cells (B16/F1 melanoma cells [1]): Approximately 71%
Activity remained inside the cells (cellular efflux) (B16/F1 melanoma cells [2]): 75%
tissue uptake at 0.5 h ([3]; blood): 15.9 ± 3.97 %ID/g
tissue uptake at 2 h ([3]; blood): 0.44 ± 0.13 %ID/g
tissue uptake at 4 h ([3]; blood): 0.55 ± 0.41 %ID/g
tissue uptake at 24 h ([3]; blood): 0.4 ± 0.21 %ID/g
tissue uptake at 0.5 h ([3]; bone): 1.66 ± 0.1 %ID/g
tissue uptake at 2 h ([3]; bone): 0.46 ± 0.11 %ID/g
tissue uptake at 4 h ([3]; bone): 0.39 ± 0.12 %ID/g
tissue uptake at 24 h ([3]; bone): 0.23 ± 0.09 %ID/g
tissue uptake at 0.5 h ([3]; brain): 0.14 ± 0.04 %ID/g
tissue uptake at 2 h ([3]; brain): 0.03 ± 0.01 %ID/g
tissue uptake at 4 h ([3]; brain): 0.02 ± 0.01 %ID/g
tissue uptake at 24 h ([3]; brain): 0.03 ± 0.01 %ID/g
tissue uptake at 0.5 h ([3]; heart): 1.86 ± 0.21 %ID/g
tissue uptake at 2 h ([3]; heart): 0.29 ± 0.08 %ID/g
tissue uptake at 4 h ([3]; heart): 0.19 ± 0.05 %ID/g
tissue uptake at 24 h ([3]; heart): 0.12 ± 0.02 %ID/g
tissue uptake dose at 0.5 h ([3]; intestines): 1.73 ± 0.17 %ID
tissue uptake dose at 2 h ([3]; intestines): 0.84 ± 0.2 %ID
tissue uptake dose at 4 h ([3]; intestines): 0.72 ± 0.18 %ID
tissue uptake dose at 24 h ([3]; intestines): 0.48 ± 0.13 %ID
tissue uptake at 0.5 h ([3]; kidneys): 145 ± 24.6 %ID/g
tissue uptake at 2 h ([3]; kidneys): 135 ± 23.6 %ID/g
tissue uptake at 4 h ([3]; kidneys): 106 ± 27.7 %ID/g
tissue uptake at 24 h ([3]; kidneys): 46.8 ± 14.8 %ID/g
tissue uptake at 0.5 h ([3]; liver): 2.09 ± 0.04 %ID/g
tissue uptake at 2 h ([3]; liver): 1.62 ± 0.14 %ID/g
tissue uptake at 4 h ([3]; liver): 2.01 ± 0.39 %ID/g
tissue uptake at 24 h ([3]; liver): 1.03 ± 0.1 %ID/g
tissue uptake at 0.5 h ([3]; lung): 4.27 ± 0.27 %ID/g
tissue uptake at 2 h ([3]; lung): 0.51 ± 0.37 %ID/g
tissue uptake at 4 h ([3]; lung): 0.39 ± 0.24 %ID/g
tissue uptake at 24 h ([3]; lung): 0.23 ± 0.04 %ID/g
tissue uptake at 0.5 h ([3]; muscle): 0.8 ± 0.38 %ID/g
tissue uptake at 2 h ([3]; muscle): 0.15 ± 0.05 %ID/g
tissue uptake at 4 h ([3]; muscle): 0.07 ± 0.02 %ID/g
tissue uptake at 24 h ([3]; muscle): 0.52 ± 0.1 %ID/g
tissue uptake at 0.5 h ([3]; pancreas): 0.83 ± 0.4 %ID/g
tissue uptake at 2 h ([3]; pancreas): 0.11 ± 0.04 %ID/g
tissue uptake at 4 h ([3]; pancreas): 0.09 ± 0.05 %ID/g
tissue uptake at 24 h ([3]; pancreas): 0.13 ± 0.07 %ID/g
tissue uptake at 0.5 h ([3]; skin): 3.99 ± 0.42 %ID/g
tissue uptake at 2 h ([3]; skin): 0.5 ± 0.19 %ID/g
tissue uptake at 4 h ([3]; skin): 0.27 ± 0.13 %ID/g
tissue uptake at 24 h ([3]; skin): 1.01 ± 0.31 %ID/g
tissue uptake at 0.5 h ([3]; spleen): 1.04 ± 0.33 %ID/g
tissue uptake at 2 h ([3]; spleen): 0.48 ± 0.2 %ID/g
tissue uptake at 4 h ([3]; spleen): 0.47 ± 0.18 %ID/g
tissue uptake at 24 h ([3]; spleen): 0.19 ± 0.13 %ID/g
tissue uptake at 0.5 h ([3]; stomach): 1.87 ± 0.21 %ID/g
tissue uptake at 2 h ([3]; stomach): 0.67 ± 0.16 %ID/g
tissue uptake at 4 h ([3]; stomach): 0.7 ± 0.23 %ID/g
tissue uptake at 24 h ([3]; stomach): 0.21 ± 0.04 %ID/g
tissue to tissue ratio at 2 h ([3]; tumor / blood): 42.7
tissue to tissue ratio at 4 h ([3]; tumor / blood): 25.2
tissue to tissue ratio at 24 h ([3]; tumor / blood): 14.6
tissue to tissue ratio at 0.5 h ([3]; tumor / kidneys): 0.1
tissue to tissue ratio at 2 h ([3]; tumor / kidneys): 0.14
tissue to tissue ratio at 4 h ([3]; tumor / kidneys): 0.13
tissue to tissue ratio at 24 h ([3]; tumor / kidneys): 0.12
tissue to tissue ratio at 0.5 h ([3]; tumor / lung): 3.41
tissue to tissue ratio at 2 h ([3]; tumor / lung): 36.8
tissue to tissue ratio at 4 h ([3]; tumor / lung): 35.5
tissue to tissue ratio at 24 h ([3]; tumor / lung): 25.4
tissue uptake at 0.5 h ([3]; tumor): 14.6 ± 5.31 %ID/g
tissue uptake at 2 h ([3]; tumor): 18.8 ± 5.13 %ID/g
tissue uptake at 4 h ([3]; tumor): 13.8 ± 3.1 %ID/g
tissue uptake at 24 h ([3]; tumor): 5.84 ± 0.5 %ID/g
tissue to tissue ratio at 0.5 h ([3]; tumor/liver): 6.97
tissue to tissue ratio at 2 h ([3]; tumor/liver): 11.6
tissue to tissue ratio at 4 h ([3]; tumor/liver): 6.89
tissue to tissue ratio at 24 h ([3]; tumor/liver): 5.67
tissue to tissue ratio at 0.5 h ([3]; tumor/muscle): 18.2
tissue to tissue ratio at 2 h ([3]; tumor/muscle): 125
tissue to tissue ratio at 4 h ([3]; tumor/muscle): 198
tissue to tissue ratio at 24 h ([3]; tumor/muscle): 11.2
dose excreted at 0.5 h ([3]; urine): 28.6 ± 8.85%
dose excreted at 2 h ([3]; urine): 54.8 ± 5.65%
dose excreted at 4 h ([3]; urine): 61.2 ± 5.56%
dose excreted at 24 h ([3]; urine): 82.2 ± 4.69%
Uptake ratio Tumor/Blood ([4]; 0.5 h post-injection): 0.91
Uptake ratio Tumor/Blood ([4]; 2 h post-injection, NDP blockade): 5.70
Reduction of renal uptake by L-lysine co-injection ([5]; versus without L-lysine): 55% and 40–50%
Effect of L-lysine co-injection on tumor uptake ([5]; p>0.05): didn't affect the tumor uptake; also recorded: without affecting their tumor uptake
Remained intact in the urine [6]: Approximately 70%
Transformed to a more hydrophobic compound in the urine [6]: 30%
Visualization of flank B16/F1 melanoma lesions by SPECT/CT [7]: clearly visualized
